Type in all cases: cell-based
Data set [1] deals with T1, Otop1 channels from human origin (hOtop1) (Homo sapiens, UniProt Q7RTM1).
T1 sequence (Q7RTM1 1-612): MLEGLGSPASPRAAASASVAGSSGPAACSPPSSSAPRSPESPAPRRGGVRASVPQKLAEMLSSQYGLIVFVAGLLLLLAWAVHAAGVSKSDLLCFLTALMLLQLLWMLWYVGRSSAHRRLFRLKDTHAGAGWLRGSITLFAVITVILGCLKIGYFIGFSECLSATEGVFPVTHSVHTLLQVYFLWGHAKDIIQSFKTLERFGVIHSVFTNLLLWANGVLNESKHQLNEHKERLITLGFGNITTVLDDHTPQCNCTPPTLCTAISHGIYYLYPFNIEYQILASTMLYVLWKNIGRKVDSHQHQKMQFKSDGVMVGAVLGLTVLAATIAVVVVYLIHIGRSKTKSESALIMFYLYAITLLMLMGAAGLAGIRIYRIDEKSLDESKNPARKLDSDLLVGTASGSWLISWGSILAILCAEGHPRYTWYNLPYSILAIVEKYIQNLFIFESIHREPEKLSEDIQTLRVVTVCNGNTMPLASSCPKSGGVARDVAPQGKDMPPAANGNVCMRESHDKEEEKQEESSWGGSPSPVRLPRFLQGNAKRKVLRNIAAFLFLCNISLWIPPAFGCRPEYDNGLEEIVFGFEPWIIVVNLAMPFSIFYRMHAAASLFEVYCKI
In words: whole-cell patch-clamp, pH 5.5-evoked currents. Particulars: 10 μM. A digest of the protocol: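 Channel plasmid (2.5 μg) was co-transfected with EGFP plasmid (0.5 μg) using Lipofectamine 2000 into PAC-knockout HEK293T cells. Whole-cell recording 16–24 h after seeding, with Cs-aspartate pipette solution (pH 7.3). Currents evoked by pH 5.5 bath (160 mM NMDG-Cl, 2 mM CaCl2, 10 mM MES); test compound 10 μM.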
(Patch clamp records ionic current or voltage across a cell membrane.)

A further data set deals with T2, mOtop1/R554A (Mus musculus, UniProt Q80VM9, R554A).
T2 sequence (Q80VM9 1-600 R554A): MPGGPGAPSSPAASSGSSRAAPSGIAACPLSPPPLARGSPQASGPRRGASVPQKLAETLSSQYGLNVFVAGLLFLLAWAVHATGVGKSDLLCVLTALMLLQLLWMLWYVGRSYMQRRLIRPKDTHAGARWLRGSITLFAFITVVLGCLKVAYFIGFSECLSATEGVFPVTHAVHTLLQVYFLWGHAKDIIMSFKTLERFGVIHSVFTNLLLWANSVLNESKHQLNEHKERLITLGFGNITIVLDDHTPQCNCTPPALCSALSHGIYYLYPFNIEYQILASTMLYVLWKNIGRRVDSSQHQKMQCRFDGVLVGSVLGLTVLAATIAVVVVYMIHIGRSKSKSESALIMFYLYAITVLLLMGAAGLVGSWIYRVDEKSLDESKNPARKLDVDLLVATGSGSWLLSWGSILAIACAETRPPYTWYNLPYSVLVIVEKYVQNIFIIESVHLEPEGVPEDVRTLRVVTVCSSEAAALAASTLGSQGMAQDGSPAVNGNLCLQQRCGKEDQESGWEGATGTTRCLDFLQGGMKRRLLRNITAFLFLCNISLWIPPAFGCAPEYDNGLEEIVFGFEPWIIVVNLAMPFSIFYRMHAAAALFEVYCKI
In words: patch-clamp, mOtop1 mutant. Particulars: for effect of mutating R554 on the compound's action on Otop1: Fig 5I, J.

The target in another data set is NaV1.7 (Homo sapiens, UniProt Q15858). In words: whole-cell patch-clamp, off-target channel, 10 μM compound. A digest of the protocol: (§1)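 NaV channels, transiently transfected HEK293T cells, whole-cell, 16–24 h after seeding. Pipette (mM): 140 CsF, 1 EGTA, 10 NaCl, 10 HEPES, pH 7.4. Bath (mM): 140 NaCl, 5 KCl, 2 CaCl2, 1 MgCl2, 10 glucose, 10 HEPES, pH 7.4. Bath with 0.1% DMSO applied before 10 μM test compound. Inhibition ratios compared by unpaired t-test, n = 5.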

For the next data set, the target named is NaV1.5 (Homo sapiens, UniProt Q14524). The data set is described as above. Summed up:
as §1

A further data set has as its target CaV3.1 (Homo sapiens, UniProt O43497). In words: whole-cell patch-clamp, off-target channel, 10 μM compound. A digest of the protocol:
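CaV channels in transfected HEK293T cells, whole-cell. Pipette (mM): 120 CsMeSO3, 2 Mg-ATP, 11 EGTA, 10 HEPES, pH 7.4. Bath (mM): 138 NaCl, 5.6 KCl, 2.6 CaCl2, 20 TEA-Cl, 5 glucose, 5 HEPES, pH 7.4. 0.1% DMSO bath applied before 10 μM test compound. Inhibition ratios compared by unpaired t-test, n = 5.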

The target of the next data set is hERG (Homo sapiens, UniProt Q12809). The data set can be described thus: whole-cell patch-clamp, off-target channel, 10 μM compound. A digest of the protocol: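 hERG, transiently transfected HEK293T cells, whole-cell recording 16–24 h after seeding. Bath containing 0.1% DMSO applied first, then 10 μM test compound. Inhibition ratio from DMSO compared with that from compound by unpaired t-test, n = 5.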
Sequence of hERG (Q12809 whole entry): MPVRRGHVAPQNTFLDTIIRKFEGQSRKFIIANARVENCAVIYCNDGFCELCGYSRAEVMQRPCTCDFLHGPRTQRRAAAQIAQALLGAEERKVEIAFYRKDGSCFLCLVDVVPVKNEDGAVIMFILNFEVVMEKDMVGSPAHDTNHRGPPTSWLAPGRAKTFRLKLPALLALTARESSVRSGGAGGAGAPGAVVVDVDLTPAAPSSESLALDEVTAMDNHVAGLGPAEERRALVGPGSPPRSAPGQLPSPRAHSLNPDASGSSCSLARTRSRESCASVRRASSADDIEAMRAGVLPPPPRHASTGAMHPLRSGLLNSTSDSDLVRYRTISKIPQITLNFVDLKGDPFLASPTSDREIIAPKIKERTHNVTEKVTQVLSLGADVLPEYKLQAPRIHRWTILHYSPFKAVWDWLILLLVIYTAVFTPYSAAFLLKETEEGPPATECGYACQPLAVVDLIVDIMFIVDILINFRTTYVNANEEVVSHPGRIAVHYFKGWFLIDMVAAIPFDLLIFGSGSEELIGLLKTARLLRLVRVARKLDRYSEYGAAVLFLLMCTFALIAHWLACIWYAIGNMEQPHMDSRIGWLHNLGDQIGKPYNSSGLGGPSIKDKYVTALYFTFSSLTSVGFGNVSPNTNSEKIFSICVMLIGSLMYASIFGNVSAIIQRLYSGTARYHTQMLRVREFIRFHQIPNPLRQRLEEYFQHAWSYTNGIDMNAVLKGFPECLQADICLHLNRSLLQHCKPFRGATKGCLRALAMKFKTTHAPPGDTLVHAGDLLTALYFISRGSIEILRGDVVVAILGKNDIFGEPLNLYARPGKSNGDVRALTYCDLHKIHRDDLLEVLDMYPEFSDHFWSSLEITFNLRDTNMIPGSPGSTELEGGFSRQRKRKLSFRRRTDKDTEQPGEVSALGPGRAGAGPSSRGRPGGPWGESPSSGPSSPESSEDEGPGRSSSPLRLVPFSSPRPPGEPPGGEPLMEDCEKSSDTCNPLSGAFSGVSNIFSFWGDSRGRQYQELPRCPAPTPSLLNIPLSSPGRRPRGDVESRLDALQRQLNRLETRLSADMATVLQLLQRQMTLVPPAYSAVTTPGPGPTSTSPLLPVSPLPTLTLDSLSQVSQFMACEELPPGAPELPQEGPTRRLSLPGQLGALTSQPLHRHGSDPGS

The target of another data set is Kir2.1 (Homo sapiens, UniProt P63252). The data set can be described thus: whole-cell patch-clamp, off-target channel, 10 μM compound. Particulars: vs 0.1% DMSO.
Sequence of Kir2.1 (P63252 whole entry): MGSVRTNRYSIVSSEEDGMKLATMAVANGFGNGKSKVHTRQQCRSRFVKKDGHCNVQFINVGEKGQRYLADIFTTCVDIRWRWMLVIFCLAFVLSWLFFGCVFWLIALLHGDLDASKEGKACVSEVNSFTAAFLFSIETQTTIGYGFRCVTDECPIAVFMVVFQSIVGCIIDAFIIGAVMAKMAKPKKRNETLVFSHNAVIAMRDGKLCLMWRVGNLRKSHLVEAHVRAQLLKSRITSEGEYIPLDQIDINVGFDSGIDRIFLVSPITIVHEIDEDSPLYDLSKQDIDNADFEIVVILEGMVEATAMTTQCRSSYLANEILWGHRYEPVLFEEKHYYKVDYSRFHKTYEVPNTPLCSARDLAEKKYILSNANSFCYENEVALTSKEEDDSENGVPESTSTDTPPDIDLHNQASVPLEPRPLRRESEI
The target in another data set is ASIC1a (Rattus norvegicus, UniProt P55926). The data set can be described thus: whole-cell patch-clamp, off-target channel, 10 μM compound. The following applies: vs 0.1% DMSO. A digest of the protocol: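 ASIC channels in transfected HEK293T cells, whole-cell. Pipette (mM): 140 CsF, 11 EGTA, 1 CaCl2, 2 TEA-Cl, 4 MgCl2, 10 HEPES, pH 7.3. NaCl-based bath with 20 mM HEPES (pH 7.4) or 20 mM MES (pH 5.5). 0.1% DMSO bath applied before 10 μM test compound. Inhibition ratios compared by unpaired t-test, n = 5.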
Sequence of ASIC1a (P55926 whole entry): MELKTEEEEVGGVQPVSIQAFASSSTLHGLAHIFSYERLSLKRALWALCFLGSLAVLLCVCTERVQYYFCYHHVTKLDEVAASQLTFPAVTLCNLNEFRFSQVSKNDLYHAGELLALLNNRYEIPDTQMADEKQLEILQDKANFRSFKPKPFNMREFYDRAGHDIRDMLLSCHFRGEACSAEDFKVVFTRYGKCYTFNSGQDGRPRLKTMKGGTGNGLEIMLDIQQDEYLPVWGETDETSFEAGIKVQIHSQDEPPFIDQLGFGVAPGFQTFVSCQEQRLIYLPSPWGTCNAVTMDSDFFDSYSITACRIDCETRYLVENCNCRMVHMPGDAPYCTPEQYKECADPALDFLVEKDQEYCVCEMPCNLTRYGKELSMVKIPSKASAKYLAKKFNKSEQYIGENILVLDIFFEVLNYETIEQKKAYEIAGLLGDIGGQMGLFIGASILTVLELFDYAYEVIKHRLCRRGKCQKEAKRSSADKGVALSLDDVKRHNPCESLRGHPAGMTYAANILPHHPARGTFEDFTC

Another data set addresses mOtop1 I239A (Mus musculus, UniProt Q80VM9, I239A). The data set can be described thus: patch-clamp, mOtop1 mutant. The following applies: 10 μM; pH 5.5. Summed up:
(§2)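 Alanine-substituted mOtop1 mutants were co-transfected (2.5 μg channel plus 0.5 μg EGFP plasmid, Lipofectamine 2000) into PAC-knockout HEK293T cells. Whole-cell recording 16–24 h after seeding on PLL coverslips. Pipette (mM): 120 Cs-aspartate, 15 CsCl, 2 Mg-ATP, 5 EGTA, 2.4 CaCl2, 10 HEPES, pH 7.3. Bath (mM): 160 NMDG-Cl, 2 CaCl2, 10 MES, pH 5.5, with 10 μM test compound. Response compared with wild-type mOtop1.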

The next data set has as its target mOtop1 L243A (Mus musculus, UniProt Q80VM9, L243A). The data set can be described thus: patch-clamp, mOtop1 mutant. The following applies: 10 μM; pH 5.5. Summed up:
as §2

Another data set has as its target mOtop1 D245A (Mus musculus, UniProt Q80VM9, D245A). The data set can be described thus: patch-clamp, mOtop1 mutant. Particulars: 10 μM; pH 5.5. A digest of the protocol: as §2

The source of these data is PMC11865470 (Communications Biology, 2025).

“Also recorded” adds a separate entry of the source.

Sequence of CaV3.1 (O43497 whole entry): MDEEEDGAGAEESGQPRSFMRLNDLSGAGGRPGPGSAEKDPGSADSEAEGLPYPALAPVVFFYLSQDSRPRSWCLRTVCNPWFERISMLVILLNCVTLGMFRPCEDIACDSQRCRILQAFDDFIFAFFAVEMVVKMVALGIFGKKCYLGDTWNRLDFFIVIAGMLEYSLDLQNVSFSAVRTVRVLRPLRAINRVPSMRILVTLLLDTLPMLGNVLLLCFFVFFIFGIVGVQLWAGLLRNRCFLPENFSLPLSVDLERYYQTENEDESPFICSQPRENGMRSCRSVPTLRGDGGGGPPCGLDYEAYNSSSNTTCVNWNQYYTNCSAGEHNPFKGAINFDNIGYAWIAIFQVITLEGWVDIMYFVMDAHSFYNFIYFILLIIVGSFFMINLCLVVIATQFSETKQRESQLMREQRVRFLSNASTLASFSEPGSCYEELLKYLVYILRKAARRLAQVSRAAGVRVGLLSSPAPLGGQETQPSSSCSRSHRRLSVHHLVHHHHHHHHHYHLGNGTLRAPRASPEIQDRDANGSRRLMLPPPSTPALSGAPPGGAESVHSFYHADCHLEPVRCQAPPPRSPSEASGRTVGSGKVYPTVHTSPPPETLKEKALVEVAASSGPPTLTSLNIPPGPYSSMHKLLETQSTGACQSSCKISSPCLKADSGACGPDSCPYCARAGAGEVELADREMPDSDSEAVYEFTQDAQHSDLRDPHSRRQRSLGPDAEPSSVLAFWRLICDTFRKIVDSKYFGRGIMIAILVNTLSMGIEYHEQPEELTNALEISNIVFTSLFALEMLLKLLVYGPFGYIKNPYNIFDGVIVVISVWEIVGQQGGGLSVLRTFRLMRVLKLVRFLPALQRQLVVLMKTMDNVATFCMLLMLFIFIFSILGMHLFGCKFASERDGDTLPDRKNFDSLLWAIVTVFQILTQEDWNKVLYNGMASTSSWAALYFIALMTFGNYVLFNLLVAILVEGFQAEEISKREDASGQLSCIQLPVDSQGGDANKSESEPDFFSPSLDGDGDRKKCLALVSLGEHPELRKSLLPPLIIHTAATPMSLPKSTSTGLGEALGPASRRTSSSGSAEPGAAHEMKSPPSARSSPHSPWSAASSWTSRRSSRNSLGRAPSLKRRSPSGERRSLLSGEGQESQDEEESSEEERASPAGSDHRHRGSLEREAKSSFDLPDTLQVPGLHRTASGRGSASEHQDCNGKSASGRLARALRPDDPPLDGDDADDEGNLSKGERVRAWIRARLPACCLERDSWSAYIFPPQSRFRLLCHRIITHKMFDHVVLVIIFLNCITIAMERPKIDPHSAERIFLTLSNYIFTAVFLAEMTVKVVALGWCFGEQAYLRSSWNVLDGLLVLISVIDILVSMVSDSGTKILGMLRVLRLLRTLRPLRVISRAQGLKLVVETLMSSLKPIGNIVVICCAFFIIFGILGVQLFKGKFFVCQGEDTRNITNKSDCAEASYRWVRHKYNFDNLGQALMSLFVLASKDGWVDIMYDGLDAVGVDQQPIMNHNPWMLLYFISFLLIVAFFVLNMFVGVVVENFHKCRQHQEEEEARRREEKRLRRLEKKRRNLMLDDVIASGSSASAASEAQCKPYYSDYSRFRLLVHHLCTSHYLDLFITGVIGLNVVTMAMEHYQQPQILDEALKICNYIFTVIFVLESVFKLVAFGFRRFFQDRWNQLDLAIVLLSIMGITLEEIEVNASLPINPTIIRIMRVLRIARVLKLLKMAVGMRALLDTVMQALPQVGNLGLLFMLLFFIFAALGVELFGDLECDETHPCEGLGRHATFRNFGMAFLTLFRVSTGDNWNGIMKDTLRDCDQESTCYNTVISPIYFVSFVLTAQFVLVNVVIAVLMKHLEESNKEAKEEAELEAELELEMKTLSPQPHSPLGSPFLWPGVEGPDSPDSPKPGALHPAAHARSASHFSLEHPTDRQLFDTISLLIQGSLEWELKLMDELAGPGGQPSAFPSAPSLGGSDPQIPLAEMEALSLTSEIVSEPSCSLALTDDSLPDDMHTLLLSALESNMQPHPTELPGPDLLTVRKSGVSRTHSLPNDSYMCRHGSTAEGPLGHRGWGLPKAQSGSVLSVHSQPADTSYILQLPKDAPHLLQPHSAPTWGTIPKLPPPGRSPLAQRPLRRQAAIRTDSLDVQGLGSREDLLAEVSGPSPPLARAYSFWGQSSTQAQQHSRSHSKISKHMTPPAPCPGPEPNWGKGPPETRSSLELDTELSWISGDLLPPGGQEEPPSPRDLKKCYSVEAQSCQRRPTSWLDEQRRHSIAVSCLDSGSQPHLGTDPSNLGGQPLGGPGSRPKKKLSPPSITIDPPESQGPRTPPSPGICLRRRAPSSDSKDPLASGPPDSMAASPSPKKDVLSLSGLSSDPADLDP
Sequence of mOtop1 D245A (Q80VM9 whole entry D245A): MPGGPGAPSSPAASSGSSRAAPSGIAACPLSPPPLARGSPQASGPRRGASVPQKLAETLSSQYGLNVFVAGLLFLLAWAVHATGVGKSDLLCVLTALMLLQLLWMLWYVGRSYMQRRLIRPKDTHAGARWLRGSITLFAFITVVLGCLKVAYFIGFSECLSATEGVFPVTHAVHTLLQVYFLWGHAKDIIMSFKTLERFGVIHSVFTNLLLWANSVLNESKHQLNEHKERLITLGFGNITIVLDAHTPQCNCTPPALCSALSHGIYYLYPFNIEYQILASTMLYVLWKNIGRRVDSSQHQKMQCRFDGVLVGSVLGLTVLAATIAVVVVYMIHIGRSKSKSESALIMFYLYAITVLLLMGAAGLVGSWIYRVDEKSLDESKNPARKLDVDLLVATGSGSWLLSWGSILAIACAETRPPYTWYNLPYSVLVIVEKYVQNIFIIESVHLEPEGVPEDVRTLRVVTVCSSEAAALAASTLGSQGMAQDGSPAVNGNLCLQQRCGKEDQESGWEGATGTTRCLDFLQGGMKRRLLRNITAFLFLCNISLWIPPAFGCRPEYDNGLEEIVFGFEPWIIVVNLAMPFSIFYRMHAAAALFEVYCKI

Consider `Cc1cc(NC(=O)c2ccc(Br)o2)ccc1NC(=O)c1ccco1` [B2FAMP, 5-Bromo-N-[4-(2-furoylamino)-3-methylphenyl]-2-furamide], for which, in [1], the “effect on hOtop1 currents” value is recorded as “potent potentiation effects”. For the same compound, at mOtop1/R554A, the “effect of mutating R554 on the compound's action on Otop1” value is “only partially reduced”.

On to `CC(C)c1noc2ncc(C(=O)c3ccccc3O)cc12` [HIMOP, (2-hydroxyphenyl)-(3-propan-2-yl-5-isoxazolo[5,4-b]pyridinyl)methanone], for which the inhibition ratio on NaV1.7 is on record as 11.3%; at NaV1.5 it was 8.9%; at hERG, 8.5%. Moreover, the “effect on hOtop1 currents” value in data set [1] is “potent potentiation effects”. Besides, the “sensitivity of channel to compound” value at CaV3.1 (vs 0.1% DMSO), on Kir2.1 and on ASIC1a was “completely resistant” each time. In addition, the “effect of mutating R554 on the compound's action on Otop1” value at mOtop1/R554A was “did not affect”.

With `Cc1ccc(C(=O)Nc2ccc3ccccc3c2)o1` [MFaN, 5-methyl-N-2-naphthyl-2-furamide], the “response of mutant to MFaN compared to wild-type mOtop1” value was “markedly reduced” on mOtop1 I239A, “significantly enhanced” at mOtop1 L243A and “significantly enhanced” at mOtop1 D245A. Further, the “sensitivity of channel to compound” value on NaV1.7 (vs 0.1% DMSO), at Kir2.1 and at ASIC1a was “completely resistant” in each case. Moreover, the inhibition ratio came out at 14.8% at NaV1.5, 11.7% at CaV3.1 and 13.7% on hERG. For the same compound, the “effect on hOtop1 currents” value in [1] is on record as “potent potentiation effects”. Besides, the “response of mutant to MFaN” value on mOtop1/R554A (10 μM, pH 5.5) is listed as “entirely unresponsive; also recorded: completely abolished”; on mOtop1/R554A (pHs of 4.5, 5.0, and 6.0), “completely unresponsive”.
